Measured values reported in article PMC5587398 (Journal of pharmaceutical and biomedical analysis, 2017).

Assays:
[1] = Pharmacokinetic study in mice after single oral dose; type: in vivo, male C57BL/6 mice
Outline: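 Male C57BL/6 mice (~30 g; 12 total, n=4 per time point) got a single 30 mg/kg gavage, 10 mL/kg, in 20 mM citric buffer (pH~3). K2EDTA blood was drawn at 0.167–24 hr and the plasma stored at -80°C. Plasma was precipitated with ACN/MeOH 7/3 containing deuterated IS, then run on HILIC amide +ESI SRM (0.01–25 µM calibration). Non-compartmental parameters were taken from mean concentrations per time point.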

[2] = Pharmacokinetic study in rats after single oral dose; type: in vivo, male Sprague-Dawley rats; details: plasma
Outline: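 Male Sprague-Dawley rats (~300 g, n=4) got a single 30 mg/kg oral gavage, 10 mL/kg, in 20 mM citric buffer (pH~3). K2EDTA blood was drawn at 0.167, 0.5, 1, 2, 3, 5, 7 and 24 hr, and plasma was stored at -80°C. Analysis used IS-containing ACN/MeOH precipitation and HILIC-UPLC-MS/MS. Non-compartmental analysis used linear-trapezoidal AUC; t1/2 = 0.693/λ, with λ from ≥3 terminal points.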

[3] = male, C57BL/6, mouse, plasma, po, 30 mg/kg
[4] = male, Sprague-Dawley, rat, po, 30 mg/kg

half-life ([1]; male, C57BL/6 (mice), Sprague-Dawley (rats), mouse, plasma, po, 30 mg/kg): 7 to 8 h
AUC(0-inf) [1, 3]: 84100 ng·h/mL
Cmax [1, 3]: 5620 ng/mL
Tmax [1, 3]: 5 h
absorption after PO administration ([1]; rodents (mice and rats), PO administration, summary statement): well absorbed
t(1/2) ([2]; male SD rats (n=4), 30 mg/kg PO single dose, mean ± SD): 7.9 ± 0.9 h
AUC(0-inf) [2, 4]: 91700 ± 18000 ng·h/mL
Cmax [2, 4]: 13300 ± 2600 ng/mL
Tmax [2, 4]: 0.58 ± 0.48 h
SMILES: NC1=NCCN1CC(=O)O [cyclocreatine, 1-Carboxymethyl-2-iminoimidazolidine]
